Source: PubChem
NF-kB neuron act = raises NF-kB expression in human neuronal cells | AID 1239 | hit rate 1.6% among 190,000 | fold change at 12.5 µM | NF-kB reporter expression; hits give high values; in the data active = fold change above about 3.3
STAT3 inh = STAT3 signaling inhibition; hit rate 0.89% among 190,000; inhibition, % at 5.5 µM; U3A cells, IL-6 STAT3-luciferase reporter, luminescence; host cell line lacks STAT1; AID 862;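 active = inhibition above the mean inhibition across all screened compounds plus 3 SD, cut at about 44% in these data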;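 note: 0% = DMSO only wells and 100% = 100 µM nifuroxazide control wells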
STAT3 act = activators of IL-6 induced STAT3 signaling; U3A cells, IL-6 STAT3-luciferase reporter, luminescence; 100% = signal with IL-6 EC80 alone; activation (% of control), % at 5.6 µM; hit rate 0.91% among 190,000; AID 871;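 active = activation above the screen-wide mean of compound activation plus 3 SD, cut at about 130% in these data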;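 note: 0% = background luminescence of wells with medium and substrate only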
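Material: STAT3-luciferase reporter U3A cells. Controls: IL-6-treated wells, 100% activation. Read-out: % activation versus median of IL-6-stimulated wells. Probe or stimulus: IL-6 stimulus at 33 ng/mL final. Timing: compound 1 h, then IL-6 6 h at 37 °C. Signal: reporter luminescence signal.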
STAT1 act = increases IFN-gamma driven STAT1 reporter signal. NIH 3T3 STAT1-luciferase reporter, luminescence; 100% = IFN-gamma alone, no compound. activation (% of control), % at 5.5 µM. hit rate 2.6% among 200,000;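 active = activation above the screen-wide mean activation plus 3 SD, cut at about 130% in these data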;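 note: raw ratio to IFN-gamma control signal so 100% means no change and 0% no light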
APP 5'UTR act = APP 5'UTR luciferase reporter activation; hit rate 1% among 190,000; AID 1276; SH-SY5Y APP 5'UTR luciferase reporter, luminescence; zero percent = DMSO vehicle wells; activation, % at 2 µM;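 active = activation above a set limit, based on mean plus 3 SD of controls, cut at about 140% in these data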
STAT1 blocker = inhibitors of IFN-gamma induced STAT1 signaling | AID 920 | inhibition, % at 5.5 µM | hit rate 0.35% among 200,000 | NIH 3T3 STAT1-luciferase reporter, luminescence;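 active = inhibition above a set limit, the mean inhibition across all tested compounds plus 3 SD, cut at about 34% in these data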;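 note: 0% = IFN-gamma with DMSO and 100% = IFN-gamma with 300 µM nifuroxazide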
STAT1 act conf = STAT1 activation, confirmation assay | hit rate 97% among 1,200 | shares compounds with STAT1 act | activation (% of control), % at 5.7 µM | AID 1262 | NIH 3T3 STAT1-luciferase reporter, IFN-gamma potentiation, luminescence; 100% = IFN-gamma EC80 alone, no compound;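 active = activation above a set limit carried over from the earlier primary STAT1 screen, cut at about 140% in these data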;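 note: simple ratio to median IFN-gamma plus DMSO wells so 0% means no light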
NFkB act STAT1ct = NF-kappaB activation in STAT1 activator counter-screen; shares compounds with STAT1 act; HEK293T NF-kB luciferase reporter, TNF-alpha stimulated, luminescence; 100% = TNF-alpha with vehicle only; activation (% of control), % at 5.7 µM; hit rate 43% among 1,200;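 active = activation above the mean of solvent-only control wells plus 3 SD, set per campaign, cut at about 130% in these data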;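 note: TNF-alpha given at a submaximal dose yielding about 80% of full reporter signal; values are well signal over median control so 100% means no change and 0% no light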
STAT3 act STAT1c = human STAT3 activation in STAT1 activator counter-screen | U3A cells STAT3-luciferase reporter, IL-6, luminescence; cells lack STAT1; 100 = IL-6 alone, no compound effect | activation (% of control), % at 5.7 µM | shares compounds with STAT1 act | hit rate 46% among 1,200;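 active = activation above the solvent-only control well mean plus 3 SD, set per plate batch, cut at about 110% in these data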;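 note: 0% = no luminescence and 100% = median IL-6 plus DMSO wells; higher means more STAT3 reporter activation so hits are non-selective activators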
* hit, by the source's call; . = not tested or not shown. Only some compounds are listed: those with a hit (about 4.9% of all), similar ones and a draw of the others.

SMILES | NF-kB neuron act | STAT3 inh | STAT3 act | STAT1 act | APP 5'UTR act | STAT1 blocker | STAT1 act conf | NFkB act STAT1ct | STAT3 act STAT1c
CC(OC(=O)CCc1nc2ccccc2c(=O)[nH]1)C(=O)NC1CCCC1 (stereo not drawn) | 1.2 | -2 | 98 | 86 | 5 | 15 | . | . | .
COc1ccc(/C=C2\SC(=O)N(CCNC(=O)C3CC4C=CC3C4)C2=O)cc1 (stereo not drawn) | 9.5* | -28 | 125 | 159* | 202* | -64 | 146* | 150* | 134*
COc1ccccc1-c1nc(-c2ccc(C)nc2OC)no1 | 2.5 | 10 | 94 | 157* | 46 | -62 | 165* | 126 | 103
CC(=O)Nc1ccc(Nc2nc(C)c([N+](=O)[O-])c(Nc3ccc(NC(C)=O)cc3)n2)cc1 | 0.31 | 6 | 95 | 105 | -17 | -5 | . | . | .
O=C(Cc1cccs1)N1CCN(c2ccc([N+](=O)[O-])cc2)CC1 | 1 | 3 | 99 | 90 | -21 | 10 | . | . | .
CCn1c(O)c(/C=C2\C=Nc3ccccc32)sc1=Nc1ccc(C)cc1 | 1.2 | 3 | 102 | 106 | 16 | -7 | . | . | .
C/C(N)=C(/C#N)C(=O)COC(=O)c1cc(C)n(-c2ccc(F)cc2)c1C | 1.9 | -3 | 106 | 154* | 19 | -58 | 173* | 121 | 153*
O=C(NC(=S)N1CCCc2ccccc21)c1ccc([N+](=O)[O-])cc1 | 0.74 | 8 | 102 | 107 | -3 | -11 | . | . | .
CC(C)CN(/C=N/c1sc2c(c1C#N)CCCCC2)CC(C)C | 1 | -6 | 105 | 102 | -4 | 1 | . | . | .
O=C1OC(Cc2ccccn2)C(O)=C1C1=NCCCCN1 (stereo not drawn) | 2.1 | -3 | 103 | 152* | 105 | -58 | 151* | 115 | 114*
CCOC(=O)c1c(C)nc2c3ccccc3ccn12 | 5* | -12 | 114 | 153* | 160* | -57 | 202* | 131 | 120*
Cc1cc(C)n(-c2ccc(C(=O)Nc3ccccn3)cc2)n1 | 4.1* | 35 | 71 | 156* | 142* | -62 | 181* | 111 | 97
CCO[C@H]1OC(C(=O)N2CCOCC2)=C[C@@H](C)[C@@H]1CCCO | 1.1 | . | . | 102 | 11 | -1 | . | . | .
Cc1cccc(/C(N)=N/OC(=O)c2ccc(Cl)cc2Cl)c1 | 2.2 | -3 | 100 | 161* | 139* | -69 | 222* | 126 | 114*
O=C(Nc1nccs1)c1ccc(-c2ccc([N+](=O)[O-])cc2)o1 | 1.7 | 26 | 81 | 151* | 103 | -58 | 183* | 130 | 96
C(=C\c1nc(-c2ccccc2)no1)/c1ccccc1 | 8.6* | 24 | 82 | 154* | 135* | -60 | 207* | 121 | 101
CC(C)(C)C(=O)Nc1cccc(-c2nc3ccccc3c(=O)o2)c1 | 1.5 | 33 | 74 | 76 | 6 | 26 | . | . | .
O=C1C2CCCN2C(=O)N1CCCCN1CCN(c2cccc(Cl)c2)CC1 (stereo not drawn) | 1.1 | -3 | 104 | 92 | 10 | 8 | . | . | .
Nc1nc(-c2cccnc2)nc2sc3c(c12)CCCC3 | 5.6* | 6 | 98 | 159* | 93 | -67 | 213* | 146* | 116*
Cc1ccc(Nc2nc3ccccc3s2)c(C)c1 | 6.4* | 26 | 78 | 182* | 168* | -93 | 220* | 109 | 98
O=C(CSc1nc2ccccc2s1)N1c2ccccc2Sc2ccc(Cl)cc21 | 1 | 11 | 91 | 90 | -2 | 11 | . | . | .
COc1cc(SC)ccc1C(=O)NCCc1ccccc1 | 3.5* | -10 | 111 | 161* | 85 | -68 | 169* | 123 | 144*
Cc1ccc(NC(=S)c2ccc(N(C)C)cc2)cc1 | 3.5* | 34 | 73 | 170* | 150* | -77 | 201* | 129 | 102
O=C(Nc1ccc(O)cc1)c1c(O)c2c([nH]c1=O)CCCC2 | 1 | 24 | 83 | 155* | 162* | -65 | 205* | 139* | 93
C=CCNC(=S)NNC(=O)COc1ccc2cc(Br)ccc2c1 | 3.4* | 5 | 99 | 152* | 66 | -58 | 152* | 125 | 104
SMILES | NF-kB neuron act | STAT3 inh | STAT3 act | STAT1 act | APP 5'UTR act | STAT1 blocker | STAT1 act conf | NFkB act STAT1ct | STAT3 act STAT1c
NC(=O)N/N=C/c1c(F)cccc1F | 1.5 | 2 | 101 | 98 | 17 | 2 | . | . | .
O=C(O)C1C2CCC(O2)C1C(=O)Nc1ccc(O)cc1 (stereo not drawn) | 0.97 | -14 | 111 | 97 | -27 | 3 | . | . | .
C/C(=N\Nc1nc(Cl)c(Cl)cc1Cl)c1ccc(S(=O)(=O)NCc2ccco2)cc1 | 0.49 | -30 | 125 | 98 | 2 | 2 | . | . | .
Cc1cccc(-c2ncc(CN3CCN(CCC(C)C)C(CCO)C3)cn2)c1 (stereo not drawn) | 1.2 | 10 | 101 | 104 | 18 | -5 | . | . | .
Cc1cc(NC(=O)c2ccc(-c3ccc(F)c(Cl)c3)o2)no1 | 1.3 | 25 | 85 | 122 | 34 | -25 | . | . | .
COc1cc(OC)cc(-c2nc(-c3ccccc3)no2)c1 | 2.1 | -6 | 108 | 121 | . | -25 | . | . | .
CCOc1ccc2nc(C)cc(Nc3cccc([N+](=O)[O-])c3)c2c1 | 1.1 | -3 | 104 | 99 | 26 | 0 | . | . | .
COc1ccc(-c2nnn(Cc3ccccc3F)n2)cc1 | 2.9 | -1 | 103 | 163* | 118 | -64 | 176* | 133* | 114*
Cc1ccccc1NC(=O)Cn1nnc2ccccc21 | 0.93 | -1 | 102 | 99 | 9 | -1 | . | . | .
CCN(CC)S(=O)(=O)c1cccc(NC(=O)c2cc3ccccc3o2)c1 | 0.88 | 11 | 94 | 102 | 23 | -3 | . | . | .
CC1=CC(=C2C(=O)c3ccccc3C2=O)C=C(C)N1Cc1ccco1 | 4.6* | 14 | 90 | 165* | 128 | -71 | 178* | 134* | 109
CCOC(=O)CSc1nc2ccc(C)cc2cc1C#N | 4.3* | 2 | 105 | 157* | . | -62 | 221* | 142* | 106
O=C(c1cnc(Cl)c(Cl)c1)N1CCC(Cc2ccccc2)CC1 | 1.1 | -2 | 103 | 102 | 17 | -3 | . | . | .
CCc1ccc(-c2cn3c(n2)SCC3)cc1 | 7.2* | 26 | 79 | 154* | 100 | -56 | 200* | 130 | 96
Cc1cc(C(=O)CN2C(=O)NC3(CCCCC3)C2=O)c(C)n1Cc1ccco1 | 1.2 | -19 | 120 | 158* | 122 | -68 | 180* | 137* | 134*
